Results: ChEMBL document CHEMBL3992512, “The Discovery and Hit-to-Lead Optimization of Tricyclic Sulfonamides as Potent and Efficacious Potentiators of Glycine Receptors” (J Med Chem, 2017)
In brackets after ≈: the same amount, converted by molar mass. Activity calls are given as the source filed them.

Columns and labels:
[1] = target: Glycine receptor alpha-3/beta (Homo sapiens) (UniProt O75311+P48167); test: Positive allosteric modulation of human glycine alpha3beta receptor expressed in HEK293T cells assessed as compound concentration required to induce up to 3-fold leftward shift in glycine-induced increase in chloride ion flux after 4 mins by Schild plot analysis; format: cell-based
Method in brief: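 HEK293T cells stably expressing human GlyRα3β, ~12000 cells/well, plated overnight and loaded with membrane potential blue dye. Glycine 1:2 dilution series premixed with compound at varying concentrations in HEPES/NaCl/mannitol buffer, pH 7.4. FLIPR fluorescence read 4 min and processed as AUC over baseline. mEC₃ is the lowest tested concentration giving a ≥3-fold leftward shift of glycine EC₅₀.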

[2] = Intrinsic clearance in mouse liver microsomes up to 40 mins in presence of NADPH; format: ADME, microsome; settings: read-out: CLH
[3] = Passive apparent permeability in MDCK cells; format: ADME, cell-based, Canis lupus familiaris; settings: dog
Method in brief: (§1)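 Bidirectional transport at 5 μM, in triplicate, across MDCK cells carrying control vector, human MDR1 or human ABCG2 (BCRP). Passive Papp is the mean of both directions in vector-control cells. Efflux ratios come from the MDR1 and BCRP lines.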

human MDR1 = test: Efflux ratio of passive apparent permeability in MDCK cells harboring human MDR1; format: ADME, cell-based, Canis lupus familiaris; settings: dog; method in brief: as §1
human BCRP = test: Efflux ratio of passive apparent permeability in MDCK cells harboring human BCRP; format: ADME, cell-based, Canis lupus familiaris; settings: dog; method in brief: as §1
[4] = Ratio of unbound Cmax in mouse brain to EC50 for glycine alpha3 receptor in mouse model of spared nerve injury-induced tactile allodynia at 60 mg/kg, po
Liver [5] = test: Drug metabolism in mouse liver microsomes assessed as oxidation of quinolinone core up to 40 mins in presence of NADPH; format: ADME, microsome
Liver [6] = test: Drug metabolism in mouse liver microsomes assessed as oxidation of pyrrolidine ring up to 40 mins in presence of NADPH; format: ADME, microsome
Liver [7] = test: Drug metabolism in mouse liver microsomes assessed as oxidation of benzodioxolane moiety up to 40 mins in presence of NADPH; format: ADME, microsome
Plasma [8] = test: Unbound Cmax in mouse plasma at 50 mg/kg, ip; format: ADME, organism-based; settings: in vivo
[9] = Solubility in phosphate buffered saline; format: physicochemical
[10] = Solubility in fasted state simulated intestinal fluid; format: physicochemical
[11] = Ratio of unbound Cmax in mouse brain to EC50 for glycine alpha3 receptor in mouse model of spared nerve injury-induced tactile allodynia at 30 mg/kg, po
Method in brief: (§2)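 Mice dosed orally; unbound brain Cmax is total brain concentration × brain fraction unbound, sampled at multiple time points. It is divided by EC₅₀ for potentiation of mouse GlyRα3.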

Mus musculus [12] = organism: Mus musculus; test: Ex vivo positive allosteric modulation of glycine receptor in C57BL/6 mouse spinal cord assessed as potentiation of glycine-induced post synaptic current amplitude at 0.5 uM at holding potential of -60 mV after 10 mins in presence of sodium channel inhibitor TTX/AMPA/kainate receptor antagonist CNQX/GABAa receptor antagonist bicuculline/NMDA receptor antagonist APV by electrophysiology method relative to glycine alone
Method in brief: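 Adult mouse spinal cord slices; dorsal horn neurons in laminae I–II were identified histologically and confirmed glycinergic by focal glycine (20 μM) with strychnine (10 μM) reversal. Postsynaptic current amplitude was recorded with glycine 20 μM alone, then with glycine plus compound at 0.5 μM, then with strychnine added. The readout is the mean ratio of PSC amplitude (compound + glycine / glycine alone), n = 5.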

[13] = Ratio of unbound Cmax in mouse brain to EC50 for glycine alpha3 receptor in mouse model of spared nerve injury-induced tactile allodynia at 30 mg/kg, ip
Method in brief: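 After intraperitoneal dosing, brains were collected at multiple time points. Unbound brain concentration is total brain concentration × brain fraction unbound, divided by mouse GlyRα3 potentiation EC₅₀.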

[14] = Ratio of unbound Cmax in mouse brain to EC50 for glycine alpha3 receptor in mouse model of spared nerve injury-induced tactile allodynia at 10 mg/kg, po; method in brief: as §2
[15] = Oral bioavailability in mouse at 10 mg/kg; format: ADME, organism-based; settings: in vivo
[16] = target: T1, Glycine receptor subunit alpha-3 (Homo sapiens, UniProt O75311); test: Positive allosteric modulation of human glycine alpha3 receptor expressed in HEK293T cells assessed as potentiation of glycine-induced increase in chloride ion flux after 4 mins by membrane potential blue dye based FLIPR assay; format: cell-based, HEK-293T
T1 sequence (O75311 whole entry): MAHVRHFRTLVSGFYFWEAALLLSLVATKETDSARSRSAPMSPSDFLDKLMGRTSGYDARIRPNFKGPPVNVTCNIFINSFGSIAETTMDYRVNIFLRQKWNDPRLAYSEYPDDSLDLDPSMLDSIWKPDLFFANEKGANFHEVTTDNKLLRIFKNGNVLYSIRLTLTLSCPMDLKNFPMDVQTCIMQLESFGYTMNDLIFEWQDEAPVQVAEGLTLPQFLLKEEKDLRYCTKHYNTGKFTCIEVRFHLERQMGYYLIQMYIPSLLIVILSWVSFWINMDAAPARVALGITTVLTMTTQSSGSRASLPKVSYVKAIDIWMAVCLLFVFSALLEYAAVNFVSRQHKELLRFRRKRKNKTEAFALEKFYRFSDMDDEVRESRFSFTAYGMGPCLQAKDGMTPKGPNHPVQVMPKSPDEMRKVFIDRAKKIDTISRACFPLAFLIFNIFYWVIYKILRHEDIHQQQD

[17] = target: T1, Glycine receptor subunit alpha-3; test: Binding affinity to human glycine alpha3 receptor expressed in HEK293T cells by SPR assay; set-up: species or system HEK-293T
Mus musculus [18] = test: Antiallodynic activity in mouse model of spared nerve injury-induced tactile allodynia assessed as tactile threshold at 20 mg/kg, po measured 60 mins post dose by Von Frey filament assay (reference value: 0.82 +/- 0.19 g); format: functional
[19] = Drug degradation in neutral buffer at 37 degC after 1 hr
Method in brief: (§3)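 Buffer stability was followed as percent decomposition at three conditions: neutral buffer at 37 °C over 1 h, pH 2 acidic buffer at room temperature, and pH 11 basic buffer at room temperature up to 20 h.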

[20] = Chemical stability in pH 2 acidic buffer at room temperature measured immediately; format: physicochemical; method in brief: as §3
[21] = Drug degradation in pH 11 basic buffer at room temperature measured after 20 hrs; method in brief: as §3
Plasma [22] = test: Stability in mouse plasma; format: ADME, cell-free
Plasma [23] = test: Unbound Cmax in mouse plasma at 30 mg/kg, ip; format: ADME, organism-based; settings: in vivo
[24] = Ratio of unbound Cmax in mouse brain to EC50 for glycine alpha3 receptor in mouse model of spared nerve injury-induced tactile allodynia at 20 mg/kg, po
Mus musculus [25] = test: Antiallodynic activity in mouse model of spared nerve injury-induced tactile allodynia assessed as tactile threshold at 30 mg/kg, po measured 90 mins post dose by Von Frey filament assay; format: functional, organism-based
[26] = Intrinsic clearance in human liver microsomes; format: ADME, microsome; settings: read-out: CLH
[27] = Ratio of unbound Cmax in mouse brain to EC50 for glycine alpha3 receptor in mouse model of spared nerve injury-induced tactile allodynia at 50 mg/kg, po

SMILES | MEC [1] [µM] | microsomal CLint [2] [µL/min/mg] | Papp [3] [×10⁻⁶ cm/s] | efflux ratio (human MDR1) | efflux ratio (human BCRP) | further results
CN1C(=O)[C@@H]2CN(S(=O)(=O)c3ccc4scnc4c3)C[C@@H]2c2cnccc21 | 1.56 | 79 | 48 | 3.3 | 1.4 | Ratio [4]: 0.15
CN1C(=O)[C@@H]2CN(S(=O)(=O)c3ccc4c(c3)OCO4)C[C@@H]2c2ccccc21 | 0.78 |  | 46 |  |  | Drug metabolism (Liver [5]): Metabolite_Detected; Drug metabolism (Liver [6]): Metabolite_Detected; Drug metabolism (Liver [7]): Metabolite_Detected; fCmax (Plasma [8]): 0.07 µM
CN1C(=O)[C@@H]2CN(S(=O)(=O)c3ccc4c(c3)OCO4)C[C@@H]2c2ncccc21 | 0.78 | 136 | 45 | 1.5 | 1 | solubility [9]: 7 µM (≈ 2.71 µg/mL); solubility [10]: 28 µM (≈ 10.8 µg/mL); Ratio [11]: 0.006
CN1C(=O)[C@H]2CN(S(=O)(=O)c3ccc4c(c3)OCO4)C[C@H]2c2cnccc21 | > 25 | 213 | 14 | 1 | 0.9 | Activity (Mus musculus [12]): inactive
CN1C(=O)[C@@H]2CN(S(=O)(=O)c3ccc4nc[nH]c4c3)C[C@@H]2c2cnccc21 | 3.1 | < 14 |  |  |  | Ratio [13]: 0.047
CN1C(=O)[C@@H]2CN(S(=O)(=O)c3ccc4c(c3)OCC4)C[C@@H]2c2cnccc21 | 1.56 | 177 | 28 | 2.9 | 0.7 | Ratio [4]: 0.38
CN1C(=O)[C@@H]2CN(S(=O)(=O)c3ccc4c(c3)OCO4)C[C@@H]2c2cnccc21 | 0.2 | 151 | 52 | 0.8 | 0.9 | solubility [9]: 235 µM (≈ 91 µg/mL); solubility [10]: 296 µM (≈ 115 µg/mL); fold change (FC) (Mus musculus [12]): 4.9; Ratio [11]: 0.62
CN1C(=O)[C@@H]2CN(S(=O)(=O)c3ccc4occc4c3)C[C@@H]2c2cnccc21 | 0.2 | 188 | 69 | 1.5 | 1.1 | fold change (FC) (Mus musculus [12]): 4.4; Ratio [14]: 1.2; bioavailability [15]: 100%; EC50 [16]: 450 nM; Kd [17]: 190 nM; Activity (Mus musculus [18]): 1.53 g
CN1C(=O)[C@@H]2CN(S(=O)(=O)c3ccc4ocnc4c3)C[C@@H]2c2cnccc21 | 0.39 | 73 | 25 | 3.6 | 1.1 | Drug degradation [19]: 50%; Stability [20]: Unstable; Drug degradation [21]: 30%; Stability (Plasma [22]): Unstable
O=S(=O)(c1ccc2c(c1)OCO2)N1C[C@@H]2c3ccccc3-n3ccnc3[C@@H]2C1 | 3.1 | 901 | 58 | 1.7 | 1.3 | fCmax (Plasma [23]): 0.13 µM
C[C@@H]1[C@H]2C(=O)N(C)c3ccncc3[C@H]2CN1S(=O)(=O)c1ccc2c(c1)OCO2 | > 25 |  |  |  |  | EC50 [16]: > 25000 nM; Kd [17]: > 20000 nM
CN1C(=O)[C@H]2CN(S(=O)(=O)c3ccc4occc4c3)C[C@H]2c2cnccc21 | > 25 |  |  |  |  | EC50 [16]: 20000 to 25000 nM; Kd [17]: > 20000 nM; Activity (Mus musculus [18]): inactive; Ratio [24]: 1.9
CC(C)C[C@H](CN)CC(=O)O |  |  |  |  |  | Activity (Mus musculus [25]): Active
C[C@H]1[C@H]2C(=O)N(C)c3ccncc3[C@H]2CN1S(=O)(=O)c1ccc2c(c1)OCO2 | 0.025 | 254 | 43.1 | 1.6 |  | EC50 [16]: 50 nM; Kd [17]: 11 nM; microsomal CLint [26]: 83 µL/min/mg
CN1C(=O)[C@@H]2CN(S(=O)(=O)c3ccc4c(c3)CCO4)C[C@@H]2c2cnccc21 | 3.1 | 225 | 50 | 4.3 | 1.2 | Ratio [27]: 0.19
